# TAAR1 antagonist – human TAAR1 antagonism | inhibition, % at 3 µM | 360,000 tested, 1.5% active | CHO RD-HGA16 TAAR1, Fluo-8 calcium fluorescence, antagonist | Q96RJ0;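 active = inhibition above a per-plate cutoff, the mean inhibition of test compounds on that plate plus 3 SD, cut at about 49% in these data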;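 note: 0% = DMSO plus EC80 beta-PEA response and 100% = DMSO alone without agonist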
#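 Test system – hTAAR1-expressing CHO RD-HGA16 cells, Gα16-coupled · Reagent – β-PEA at EC80 concentration, post-compound challenge · Compound dosing – 3 µM, single point · Timing – 140 s kinetic read after compound, 140 s after agonist · Detection – Fluo-8 intracellular calcium dye fluorescence, real-time kinetic reads · Control set – DMSO and EC80 PEA controls · Repeats – n of 1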
# M1 antag – human CHRM1 antagonism | CHO-K1 hM1, Fluo-8 calcium fluorescence, ACh EC80 antagonist | inhibition, % at 3 µM | 360,000 tested, 1.3% active | AID 588852;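 active = percent inhibition above its own plate's cutoff, namely the mean of that plate's compound wells plus 3 SD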;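 note: peak over basal fluorescence ratio during 140 s after agonist addition; 0% = ACh EC80 plus DMSO and 100% = DMSO alone without agonist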
# Target sequence (P11229 whole entry, looked up): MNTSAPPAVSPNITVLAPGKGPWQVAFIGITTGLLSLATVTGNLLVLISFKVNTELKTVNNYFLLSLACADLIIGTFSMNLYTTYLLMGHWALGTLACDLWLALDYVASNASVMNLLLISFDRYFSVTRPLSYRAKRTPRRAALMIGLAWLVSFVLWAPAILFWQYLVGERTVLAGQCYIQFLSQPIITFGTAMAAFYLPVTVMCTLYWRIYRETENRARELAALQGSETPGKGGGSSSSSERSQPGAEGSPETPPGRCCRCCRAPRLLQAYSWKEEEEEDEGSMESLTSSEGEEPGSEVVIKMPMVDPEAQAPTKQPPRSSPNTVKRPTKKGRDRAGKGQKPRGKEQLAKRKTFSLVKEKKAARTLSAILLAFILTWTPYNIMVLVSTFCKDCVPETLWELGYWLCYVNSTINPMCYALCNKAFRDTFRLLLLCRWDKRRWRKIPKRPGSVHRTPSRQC
# M1 ag – agonists of human M1 muscarinic receptor. P11229. CHO-K1 hM1, Fluo-8 calcium fluorescence, agonist mode; 0% DMSO, 100% acetylcholine EC100. activation, % at 3 µM. 360,000 tested, 0.33% active. AID 588814;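 active = activation above the run's mean compound activation plus 3 SD, cut at about 16% in these data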;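 note: peak over basal fluorescence ratio within a 140 s kinetic read after compound addition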
# m5-HT2A agonist – agonists of mouse serotonin 5-HT2A receptor (HTR2A); P35363; CHO-K1 mHTR2A beta-arrestin complementation, luminescence; percent of 30 µM serotonin response; activation, % at 7.6 µM; 360,000 tested, 0.66% active;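 active = activation above a run cutoff, the mean activation of all tested compounds plus 3 SD, cut at about 14% in these data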;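 note: 0% = plate median of compound wells and 100% = 30 µM serotonin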
# TAAR1 agonist – agonists of human TAAR1; Q96RJ0; CHO RD-HGA16 TAAR1, Fluo-8 calcium fluorescence; vehicle wells 0%, saturating PEA agonist 100%; activation, % at 3 µM; 360,000 tested, 0.99% active;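 active = activation above the mean activation of all test compounds in the run plus 3 SD, cut at about 38% in these data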
#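 System: CHO RD-HGA16 cells carrying human TAAR1 plus Gα16; Incubation: 17-24 h seeding, 75 min 37 °C dye, 30 min RT; Measured by: Fluo-8 fluorescence, 5 s baseline then 140 s kinetic read; Control set: DMSO and PEA EC100; Replication: single well for each compound.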
# CHRM1 PAM – potentiates human M1 receptor response to acetylcholine; P11229; CHO-K1 hM1, Fluo-8 calcium fluorescence, ACh EC20; 0% = ACh EC20, 100% = maximal ACh; activation, % at 3 µM; 360,000 tested, 0.088% active; AID 588819; in the data active = activation above about 19%, passing the limit was not always enough
# OPRM1 ag – activates human mu opioid receptor in HTR2A counterscreen | shares compounds with m5-HT2A agonist | U2OS OPRM1 beta-arrestin PathHunter, luminescence; DMSO 0%, DAMGO 9.3 µM 100% | activation, % at 9.3 µM | 2,300 tested, 5.3% active | AID 624380;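 active = mean activation above the mean of DMSO-only wells plus 3 SD, cut at about 0.5% in these data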
# m5-HT2A ag conf – confirmation of mouse HTR2A serotonin receptor agonists. shares compounds with m5-HT2A agonist. CHO-K1 PathHunter beta-arrestin recruitment, luminescence; DMSO 0%, 30 µM serotonin 100%. activation, % at 7.6 µM. 2,300 tested, 19% active;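 active = mean activation across triplicates above the hit threshold derived in the original primary screen, cut at about 15% in these data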
# The depositor's hits bear a star; / = no result given. This is a sample that favours compounds with a hit; in the whole collection about 3.9% have one here.
SMILES,TAAR1 antagonist,M1 antag,M1 ag,m5-HT2A agonist,TAAR1 agonist,CHRM1 PAM,OPRM1 ag,m5-HT2A ag conf
Cc1ccc(C)c(SCC(=O)NCC(c2ccco2)N2CCCCC2)c1 (stereo unspecified),-42.7,0.3,-7.3,-13.6,1.4,-3.6,/,/
N=C1/C(=C/c2ccc(-c3cccc(C(=O)O)c3)o2)C(=O)N=C2SC(CC(=O)N3CCOCC3)=NN12,-15.7,-4.8,1.8,0.3,-0.4,13.7,/,/
C=CCn1c(SCC(=O)NCC2CCCO2)nc2sc(CC)cc2c1=O (stereo unspecified),1.9,-4.0,-5.2,16.6*,2.5,1.1,0.3,2.2
Brc1ccc(CN2CCN(c3ccccn3)CC2)s1,-6.0,-3.9,-8.9,29.5*,7.4,-0.3,-0.4,98.1*
Cc1sc2nc(SCc3ccc(C(=O)O)cc3)n(Cc3ccco3)c(=O)c2c1C,-65.3,-6.7,-2.7,16.3*,-3.4,8.0,-0.1,7.8
CCc1ccccc1NC(=O)c1cc(S(=O)(=O)N2CCc3ccccc32)cn1C,-25.4,-8.4,-3.3,27.5*,-1.2,-1.9,0.7*,-2.0
COC(C(=O)NNS(=O)(=O)c1ccccc1[N+](=O)[O-])c1ccccc1 (stereo unspecified),-19.4,-10.4,-0.7,18.4*,3.1,12.1,-0.4,-1.5
CCn1c(CNC(=O)COc2ccc(C(C)C)cc2)nnc1SCC(=O)Nc1ccccc1C(C)C,14.2,19.0,-1.1,18.2*,16.6,-3.6,-0.2,2.2
COc1ccc(-c2cnc3c(NC=O)cc(-c4ccc(S(C)(=O)=O)cc4)cn23)cc1OC,-41.6,5.2,-0.6,15.0*,6.0,9.8,0.0,11.7
O=C(CCN1CCN(c2ccccc2F)CC1)Nc1ccc2c(c1)OCO2,-1.3,8.3,-11.1,17.6*,6.0,-6.7,-0.3,59.4*
O=C(Nc1ccc2[nH]ccc2c1)c1cccs1,4.1,-0.4,-5.8,15.2*,19.0,5.4,0.9*,2.1
CC(C)(C)C(=O)NCc1ccc(C(=O)CSc2nnc(-c3ccncc3)n2C2CC2)s1,1.2,-12.0,-6.7,16.0*,1.3,7.7,-0.6,-2.3
O=C(O)/C=C\C(=O)Nc1ccc(N2CCN(c3ccc(Cl)cc3)CC2)cc1,-5.3,11.6,-13.4,7.1,2.0,-31.8,/,/
CC(C)c1cc(C(=O)Nc2cc(Br)ccc2O)no1,11.6,3.9,-4.8,16.8*,2.6,-7.1,0.7*,1.9
COC(=O)C1CCN(CCCOc2ccc(CN3CCN(c4ccc([N+](=O)[O-])cc4)CC3)cc2)CC1,-5.8,24.7,-8.1,25.4*,2.3,-18.5,-0.5,75.0*
Cc1nnc(SCc2cc(=O)[nH]c(=S)[nH]2)s1,9.5,2.3,-1.1,16.4*,11.6,6.9,-0.5,-3.5
CCOC(=O)C1CCN(S(=O)(=O)c2ccc(Cl)s2)CC1,11.4,-7.1,-5.8,2.0,0.8,2.5,/,/
CCOC(=O)C1CCN(CC(C)(C)NS(=O)(=O)c2ccc(C)cc2)CC1,-1.1,-26.5,-11.9,19.8*,1.8,27.5*,-0.6,1.6
Cc1ccc(C)c(NC(=O)c2ccc[n+](Cc3ccc([N+](=O)[O-])cc3)c2)c1,-6.8,-14.4,-5.2,15.2*,-3.2,10.4,-0.7,-3.4
CC(C)c1cc(NCC2CCCO2)n2c(nc3ccccc32)c1C#N (stereo unspecified),10.4,-1.2,-3.2,17.2*,-0.1,3.7,0.8*,24.5*
Cc1nn(C)c(C(=O)NNC(=S)NCc2ccco2)c1Cl,-3.3,3.3,-2.4,0.0,0.7,0.8,/,/
Fc1cccc(CCN2CCNC[C@@H]2Cc2ccccc2)c1,-16.4,-11.8,-7.0,-16.2,28.9,-0.8,/,/
COc1ccc(-c2nnc3n2CCCCC3)cc1OC,-2.0,-1.6,-3.0,-4.3,4.5,5.2,/,/
Cc1cc(/C=C2/C(=N)N3C(=NC2=O)SN=C3S(C)(=O)=O)c(C)n1-c1ccc(F)cc1,8.2,0.7,-8.9,-0.4,4.5,-4.0,/,/
CN1CCN(S(=O)(=O)c2ccc3[nH]c(=O)oc3c2)CC1,5.1,-5.6,-2.8,1.3,-1.8,13.9,/,/
SMILES,TAAR1 antagonist,M1 antag,M1 ag,m5-HT2A agonist,TAAR1 agonist,CHRM1 PAM,OPRM1 ag,m5-HT2A ag conf
CCOC(=O)C1(C)CCN1C(=O)c1ccc(SC(F)(F)F)cc1 (stereo unspecified),-3.2,-3.9,-3.1,16.0*,2.5,2.4,-0.8,-6.5
C[n+]1ccn(CC(=O)c2cccs2)c1,7.1,-7.7,-6.6,-5.8,0.8,4.3,/,/
COc1ccc(NC(=O)C2CCCN2S(=O)(=O)c2ccc3c(c2)C(C)(C)C(=O)N3C)cc1 (stereo unspecified),-8.1,-16.4,-3.4,34.1*,-0.4,10.6,-0.2,-3.1
O=C(COc1ccccc1Cl)N(Cc1cccs1)C1CCS(=O)(=O)C1 (stereo unspecified),-2.5,-9.0,-3.8,20.2*,-0.8,10.7,-0.7,-3.8
CC(C)[C@H](NC(=O)CC1CCCC1)C(=O)N1CCC[C@H]1C(=O)NCc1ccccc1,-42.9,/,/,/,0.5,/,/,/
COc1ccc(C(=O)c2sc(Nc3ccccc3)nc2N)cc1,-3.0,-16.7,2.2,-4.3,16.0,12.1,/,/
CC(=O)N(c1nnc(-c2cccc(C)c2)s1)C1CCCC1,-33.8,-2.9,0.4,-0.3,13.3,12.7,/,/
CCN(CC)CCCNC(=O)/C(=C\c1cccn1C)NC(=O)c1cccs1,8.5,-8.2,-6.8,0.1,-0.9,6.8,/,/
CC(C)NC(=O)C1(C)CCCN1C(=O)c1cc(C#N)cs1 (stereo unspecified),-13.8,-15.4,-0.3,12.3,0.1,9.8,/,/
COc1ccc(-c2cn(CCO)c(-c3ccncc3)n2)cc1,18.7,-2.1,-3.1,-4.1,3.6,4.0,/,/
CCc1[nH]nc(C(=O)N2CCCC(N3CCN(c4ccccc4C)CC3)C2)c1C (stereo unspecified),-12.1,8.9,-4.3,-5.3,1.9,-2.2,/,/
Cc1ccc(OCC(=O)OCC(=O)NC2CCCC2)cc1C,-1.8,-2.1,-3.3,15.1*,1.3,2.2,-0.2,3.5
CCOC(=O)c1cnc(SCC(=O)OC)nc1N,0.2,-1.4,-1.2,26.2*,11.0,2.5,-0.6,-2.9
Oc1ccc(N2CCN(C(=S)NCCc3ccccc3)CC2)cc1,8.7,-8.3,-1.5,-3.1,31.3,13.5,/,/
C=CCNC(=S)NNC(=O)COc1ccc(Br)cc1,9.5,-8.0,-6.9,5.0,1.6,14.6,/,/
O=C(Nc1ccccc1)c1cccc(S(=O)(=O)NCc2ccco2)c1,-7.0,-5.0,0.3,-2.1,4.5,8.4,/,/
